In BindingDB's records for doi:10.1021/jm9008532 (Universite Catholique De Louvain, 2009):

Biological target: T1, Fatty-acid amide hydrolase 1 (Homo sapiens, UniProt O00519)
T1 sequence (O00519 whole entry): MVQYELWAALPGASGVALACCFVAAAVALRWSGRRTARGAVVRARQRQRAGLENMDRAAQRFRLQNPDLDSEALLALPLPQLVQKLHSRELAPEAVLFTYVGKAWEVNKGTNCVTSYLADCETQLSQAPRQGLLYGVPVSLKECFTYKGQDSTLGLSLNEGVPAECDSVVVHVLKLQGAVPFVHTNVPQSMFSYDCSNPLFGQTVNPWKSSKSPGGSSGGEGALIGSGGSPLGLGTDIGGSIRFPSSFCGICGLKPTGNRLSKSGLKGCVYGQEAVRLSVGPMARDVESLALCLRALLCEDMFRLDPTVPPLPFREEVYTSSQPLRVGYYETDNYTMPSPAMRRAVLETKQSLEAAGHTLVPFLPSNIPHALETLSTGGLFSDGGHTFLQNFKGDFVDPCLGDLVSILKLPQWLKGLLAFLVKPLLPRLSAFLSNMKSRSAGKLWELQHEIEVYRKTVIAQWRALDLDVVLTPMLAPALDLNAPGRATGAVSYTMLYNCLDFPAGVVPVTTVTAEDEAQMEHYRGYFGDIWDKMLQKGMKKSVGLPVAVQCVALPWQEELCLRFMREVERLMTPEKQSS
Experiment: Inhibition of human recombinant FAAH using [3H]anandamide by competitive hydrolysis assay
Outline: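 Compounds were added in DMSO, with DMSO alone as control, plus [3H]-AEA at 2 μM final, 37 °C for 10 min. The reaction was stopped on ice with cold chloroform/methanol (1:1), and the aqueous phase was counted by LSC with the buffer-only blank subtracted. IC50 is the mean of three independent experiments.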

CC(=O)O[C@@H]1[C@@H]([C@@H](C)OC(=O)CCc2ccccc2)C(=O)N1C(=O)CCc1ccccc1 [1-(3-Phenylpropanoyl)-(3R,4R)-3-[1(R)-(3-phenylpropanoyloxy)-ethyl]-4-(acetoxy)-azetidin-2-one]
IC50: 2.19 µM
